Insulin prom up: insulin promoter activators in MIN6 cells, imaging, high-content screening, mouse beta cells; MIN6 insulin promoter-GFP reporter; active compounds read high; 190,000 compounds, 0.3% hits; z-score at 5 µM;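 active means z-score above 3 at 5 µM with at least 500 cells counted in the well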
INS promoter inh: inhibitors of insulin promoter-driven GFP, primary screen, imaging, TRM-6 cells (human fetal islet line), eGFP reporter, cell count; reporter expression induced with tamoxifen; AID 1273, 2008; 130,000 compounds, 0.9% hits; inhibition, % at 2 µM;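 active means inhibition above the mean plus 3 SD, with well images judged a real hit on visual review, cut at about 60% in these data, passing the limit was not always enough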
NPY-Y2 antag: NPY-Y2 receptor antagonists, primary screen, cell-based | NPY-Y2 expressing cells, antagonist mode | inhibition, % at 2.7 µM | 140,000 compounds, 0.99% hits; in the data active means inhibition above about 17%;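 further: 0% = vehicle with agonist challenge and 100% = reference antagonist with challenge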
Target sequence (P49146 whole entry, looked up): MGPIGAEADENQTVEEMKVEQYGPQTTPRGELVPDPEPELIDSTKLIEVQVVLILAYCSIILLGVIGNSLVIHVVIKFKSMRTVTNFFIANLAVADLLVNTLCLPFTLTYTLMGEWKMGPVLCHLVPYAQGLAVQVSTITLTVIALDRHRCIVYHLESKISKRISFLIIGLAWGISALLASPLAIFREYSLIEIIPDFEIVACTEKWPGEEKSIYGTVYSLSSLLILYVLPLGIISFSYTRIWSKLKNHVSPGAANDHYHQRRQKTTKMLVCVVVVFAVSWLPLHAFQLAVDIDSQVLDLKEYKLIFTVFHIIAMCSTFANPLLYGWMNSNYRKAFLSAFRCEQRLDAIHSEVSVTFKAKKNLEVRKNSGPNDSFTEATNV
NPY2 pot ag: NPY-Y2 potentiators or agonists, primary screen, cell-based | AID 1359, 2008 | cells expressing NPY-Y2, potentiator/agonist read-out | 220,000 compounds, 0.45% hits | activation, % at 3.6 µM; in the data active means activation above about 27%;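 further: cells stimulated with NPY near EC25 plus isoproterenol at EC100; 0% = vehicle plus submaximal agonist and 100% = vehicle plus saturating agonist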
NPY-Y1 PAM-ag: NPY-Y1 receptor potentiators or agonists, primary screen, cell-based; 220,000 compounds, 0.37% hits; activation, % at 3.6 µM; Neuropeptide Y receptor type 1 (Homo sapiens), P25929; NPY-Y1 expressing cells, potentiator/agonist activation; AID 1304, 2008; in the data active means activation above about 33%, passing the limit was not always enough;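 further: cells stimulated with NPY at EC10 then isoproterenol at EC100; 0% = low agonist plus stimulus and 100% = saturating agonist plus stimulus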
NPY Y1 blocker: NPY-Y1 receptor antagonists, primary screen, cell-based; AID 1040, 2008; inhibition, % at 3.6 µM; HEK293-CNG Y1 cells, membrane potential fluorescence; NPY at EC95, then isoproterenol; 200,000 compounds, 1% hits; Neuropeptide Y receptor type 1 (Homo sapiens), P25929;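 active means inhibition above the campaign mean inhibition of all tested compounds plus 3 SD, cut at about 20% in these data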;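 further: 0% = DMSO wells given NPY plus isoproterenol and 100% = isoproterenol alone without NPY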
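Assay system: HEK293 Y1/CNG channel cell line; Doses: single compound dose of 3.6 µM, 0.4% DMSO; Timing: dye 3 h, compound 60 min room temperature, stimulation 45 min; Technique: Membrane-potential fluorescent dye readout; Measure: % inhibition of NPY effect.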
The depositor's hits bear a star; · = no result shown. Sampled rows, rich in hits. Any-hit rate of the full collection: about 2.5%.

SMILES	Insulin prom up	INS promoter inh	NPY-Y2 antag	NPY2 pot ag	NPY-Y1 PAM-ag	NPY Y1 blocker
Cc1ccccc1-n1ncc2c(SCC(=O)NCc3cccs3)ncnc21	3.57*	41.9	3.7	-7.6	-4.8	-0.3
O=S(=O)(N1CCOCC1)n1c(Cc2ccccc2)nc2ccccc21	0.41	70.4*	-3.0	33.8	21.4	3.0
CCOC(=O)C1CCN(C(=O)CCS(=O)(=O)c2ccc3c(c2)CCN3C(=O)CC)CC1	-0.44	28.6	·	14.8	25.9	-1.1
CC(C)(C)C1CCC(=NNC(=O)c2ccccc2-n2cccc2)CC1 (configuration not stated)	0.26	·	5.2	22.9	-8.8	4.1
CC(C)(C)NC(=S)N/N=C/c1cccnc1	0.3	·	·	-6.2	-8.4	·
O=C1/C(=C/c2cccc(Br)c2)SC(=S)N1/N=C/c1cc([N+](=O)[O-])ccc1O	-0.6	·	·	2.7	29.5	·
CC(=O)Nc1ccccc1NC(=O)CN(C)S(=O)(=O)c1ccc(C)cc1	·	22.7	1.5	-10.2	13.8	6.1
CCCCC(=O)Nc1ccccc1C(=O)N1CCOCC1	0.54	71.0*	3.4	-3.9	-5.3	-6.6
c1ccc(NCc2nc(-c3ccccc3)no2)cc1	0.9	80.0*	1.2	0.7	10.5	-2.7
Cc1ccc(Cn2ncc3c(N4CCN(Cc5ccc(Cl)cc5)CC4)ncnc32)cc1	-2.29	14.3	8.3	1.3	1.4	1.1
CCOc1ccc(NC(=S)NN2CCN(C)CC2)cc1	0.13	20.0	-1.6	5.6	8.6	-0.1
COc1ccc(NC(=O)Cc2nc3ccccc3[nH]2)cc1	1	-3.1	22.1*	-22.8	-48.8	13.0
Cc1ccc(OCC(=O)Nc2ccc([N+](=O)[O-])cn2)cc1C	·	23.3	9.1	-8.2	-32.6	24.5*
CCOC(=O)C1CC2CC(C1)CN(C(=O)C1CCCCC1)C2 (configuration not stated)	0	·	·	4.9	-13.1	8.8
Cc1ccc(NC(=O)CNc2ccc(OC(C)C)cc2)c(C)c1	·	75.0*	-1.1	4.6	-6.4	0.7
CN(C)C(=O)C1C2NC(=S)N(c3ccc(Cl)cc3)C1(C)Oc1ccc(Cl)cc12 (configuration not stated)	-0.5	-6.7	·	89.2*	91.6*	-8.9
O=C(O)CCCNC1=NCCC1	-0.37	14.8	3.8	3.7	16.5	42.2*
c1ccc2c(N3CCOCC3)nc(-c3ccncc3)nc2c1	·	24.1	2.1	13.9	7.4	-1.3
N=c1c2c(-c3ccccc3)c(-c3ccccc3)n(Cc3ccco3)c2ncn1Cc1ccco1	-7.7	-88.9	31.8*	21.9	33.1	22.4*
Cc1ccn2c(NC3CCCCC3)c(C)nc2c1	3.89*	·	5.4	13.5	8.4	-1.8
Cc1ccc(NC(=O)CC2NCCNC2=O)cc1Cl (configuration not stated)	·	5.0	·	-1.6	8.0	2.2
N=c1c2c(-c3ccccc3)c(-c3ccccc3)n(Cc3ccccc3)c2ncn1CCCn1ccnc1	-0.08	·	49.3*	17.4	-40.1	92.1*
COc1cc(NC(C(=O)Nc2cccc(C(C)=O)c2)c2ccccc2)cc(OC)c1OC (configuration not stated)	0.56	-3.1	-1.9	3.8	12.9	-3.0
COc1ccc(NC(=O)COC(=O)c2c3c(nc4ccccc24)CCCC3)cc1Cl	-1.19	38.2	18.9*	-10.9	-54.5	24.3*
CN=c1scc(-c2ccccc2F)n1/N=C/c1ccc(O)c(O)c1O	-0.33	·	·	28.8*	41.5*	-1.4
SMILES	Insulin prom up	INS promoter inh	NPY-Y2 antag	NPY2 pot ag	NPY-Y1 PAM-ag	NPY Y1 blocker
Cc1ccc(-c2cc(C(F)F)n3ncc(C(=O)N4CCN5CCCC5C4)c3n2)cc1 (configuration not stated)	-0.96	-6.7	19.3*	-39.0	-76.5	20.6*
CCN(CC)c1ccc2ccc(=O)oc2c1	-0.44	·	·	1.6	8.6	0.4
CCC1S/C(=N\S(=O)(=O)c2cccs2)N(C2CCCCC2)C1=O (configuration not stated)	-0.37	28.6	3.3	3.0	1.2	2.4
C/C(=N\N1CCN(C)CC1)c1ccc(OC(F)F)cc1	0.05	75.0*	·	-5.8	9.6	4.7
Cc1ccc(Nc2c([N+](=O)[O-])c(=O)oc3ccccc23)cc1C	·	·	·	-2.6	-9.3	0.8
C=CCn1c(SCC(=O)N2CCN(c3ccccc3)CC2)nnc1-c1ccco1	-0.33	76.9*	4.1	-35.4	-4.3	9.4
Cc1cccc(-c2nc3ccccc3c(=O)n2NC(=O)/C=C/c2ccc([N+](=O)[O-])cc2)c1	0.6	-66.7	104.5*	-20.0	-89.8	80.3*
CCOc1c(OC(C)=O)ccc(/C=C/c2ccc3cccc(OC(C)=O)c3n2)c1[N+](=O)[O-]	-0.16	-20.0	-0.4	24.1	22.1	-11.7
Cc1[nH]c2ccccc2c1-c1csc(NC(=O)CSCCO)n1	-0.58	-41.7	·	13.1	1.6	-3.4
COc1cc(CN2CCN(Cc3ccc(C)cc3)C(CCO)C2)ccc1O (configuration not stated)	·	78.3*	·	-16.6	-10.6	4.1
CCC(=O)Nc1c(C#N)c2nc3ccccc3nc2n1C1CCCCC1	-0.08	31.6	2.7	-3.8	-22.2	6.1
Cn1cc2cc(NC(N)=S)ccc2n1	0.14	33.3	·	4.4	7.2	2.6
CCN(CC)CCn1c(=N)n(CCOc2ccccc2)c2ccccc21	·	-46.7	34.7*	-12.6	-13.3	29.9*
CCOC(=O)c1oc2cccc(OCC(O)CNC(C)C)c2c1C (configuration not stated)	-0.34	0.0	2.1	105.3*	110.8*	-13.1
Cc1ccc(C(C(=O)NC2CCCC2)N(Cc2cccnc2)C(=O)c2snc(C(N)=O)c2N)o1 (configuration not stated)	-1	·	4.4	-3.2	3.9	-0.3
COc1cc(C(=O)OCCCN=C2NS(=O)(=O)c3ccccc32)cc(OC)c1OC	-0.14	-33.3	·	-4.4	3.7	2.9
Cc1cc(C)nc(N(C#N)C(C)C(=O)N(C)C)n1 (configuration not stated)	0.01	-25.0	0.7	0.5	-2.4	-0.1
O=C(c1ccccc1F)N(NC(=O)C(O)(c1ccccc1)c1ccccc1)c1ccccc1	0.57	·	30.5*	-1.9	-47.1	39.0*
Oc1ccc(Cl)cc1C1=Nc2ccccc2N=C(c2ccco2)C1	4.34*	-311.1	1.3	11.1	-0.8	3.2
Cc1cc(C)n(-c2nc(SCCN(C)C)c3c4c(sc3n2)COC(C)(C)C4)n1	0.03	54.8	78.1*	-58.8	-166.9	147.1*
Nc1ccc(N=Nc2ccccc2)c(N)n1	·	-4.8	-0.8	18.3	5.1	2.3
CCN(CC)CCn1c(=N)n(CC(O)COc2ccccc2)c2ccccc21 (configuration not stated)	-0.87	·	·	-43.7	-44.4	·
COC(=O)C(C)N(C(=O)c1ccc(Cl)cc1)c1c(C)cccc1C (configuration not stated)	-0.15	-22.2	7.1	-5.3	-14.6	8.6
CCOc1ccc(S(=O)(=O)Nc2nc3ccccc3nc2-n2ccc(=NC(=O)c3ccccc3C)cc2)cc1	0.22	·	·	9.6	34.7	·

Source: PubChem (several laboratories)
